Compound activity from PubChem.
PLK1 kinase inh: human PLK1 kinase inhibitors, primary screen, biochemical, TR-FRET; inhibition, % at 10 µM; recombinant PLK1 kinase, TR-FRET peptide phosphorylation; 97,000 compounds, 0.53% hits;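 active means inhibition of 50% or more in the single-concentration screen; inactive means inhibition below 50%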;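 further: 0% = DMSO max control and 100% = H-89 dihydrochloride min control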
hDAT+cocaine: changed hDAT dopamine uptake under cocaine IC80, either direction, primary screen, cocaine antagonist project, cell-based, LLC-PK1 hDAT, [14C]-dopamine uptake, MLSMR | LLC-PK1 hDAT cells, [14C]-dopamine uptake with cocaine IC80; actives deviate in either direction | B-score at 10 µM | 110,000 compounds, 1.3% hits | AID 449768, 2010;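 active means Z score or B-score, a plate-position-corrected score, falls beyond the plate's 99.7% confidence bounds, in either direction; inactive means both scores lie inside the 99.7% bounds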;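 further: scored against the spread of the other compound wells on the same plate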
Target sequence (Q01959 whole entry, looked up): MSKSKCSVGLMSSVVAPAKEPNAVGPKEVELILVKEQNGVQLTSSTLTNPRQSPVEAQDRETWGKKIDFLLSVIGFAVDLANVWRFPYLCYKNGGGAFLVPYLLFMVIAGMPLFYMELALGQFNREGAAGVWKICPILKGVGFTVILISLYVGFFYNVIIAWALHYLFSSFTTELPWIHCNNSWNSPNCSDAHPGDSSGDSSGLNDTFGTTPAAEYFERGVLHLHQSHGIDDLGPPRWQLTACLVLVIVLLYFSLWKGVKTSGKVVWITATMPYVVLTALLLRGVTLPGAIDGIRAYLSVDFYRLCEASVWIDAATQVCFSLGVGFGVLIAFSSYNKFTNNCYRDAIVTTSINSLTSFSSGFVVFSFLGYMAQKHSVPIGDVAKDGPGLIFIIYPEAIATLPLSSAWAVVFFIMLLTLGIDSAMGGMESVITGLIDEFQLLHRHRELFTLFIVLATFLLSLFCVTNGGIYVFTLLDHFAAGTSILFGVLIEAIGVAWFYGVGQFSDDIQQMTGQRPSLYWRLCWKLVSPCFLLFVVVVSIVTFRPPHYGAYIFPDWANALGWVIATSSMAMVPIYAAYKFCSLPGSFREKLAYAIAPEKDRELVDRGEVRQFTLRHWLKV
HIV Rev-RRE inh: HIV-1 Rev-RRE binding inhibitors, primary screen, biochemical, FRET, protein-RNA interaction | inhibition, % at 8 µM | P05866 | AID 704, 2007 | 97,000 compounds, 0.79% hits | Rev peptide-RRE RNA binding;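 active means inhibition above the screen-wide mean plus 3 SD, cut at about 35% in these data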;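 further: 0% = median DMSO wells and 100% = median Neomycin B control wells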
Target sequence (P05866 whole entry, looked up): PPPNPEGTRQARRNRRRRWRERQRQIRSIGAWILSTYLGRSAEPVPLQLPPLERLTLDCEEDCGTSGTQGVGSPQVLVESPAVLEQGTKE
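Assay system: labelled RRE RNA duplex and labelled Rev peptide / Medium: HEPES pH 7.5 salt buffer with EDTA / Reagent: labelled Rev peptide / Schedule: 5 + 15 min at 25 °C / Signal: FRET, excitation 480 nm, emission 540 nm donor and 671 nm acceptor / Benchmarks: DMSO and neomycin B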
PLK1 PBD inh: Plk1 polo box domain binding inhibitors, primary screen, biochemical, fluorescence polarization; Plk1 PBD phosphopeptide binding; inhibition, %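 (tested at about 20 µM)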; 97,000 compounds, 0.13% hits; in the data active means inhibition above about 34%, passing the limit was not always enough
FAK inh: FAK kinase inhibitors, primary screen, biochemical | biochemical FAK kinase activity assay | inhibition, %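 (tested at 7 µM)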 | 97,000 compounds, 0.84% hits | AID 727, 2007;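 further: 0% = DMSO and 100% = reference compound high control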
EphB4 antag: EphB4-ephrin-B2 interaction antagonists, primary screen, biochemical, TNYL-RAW peptide probe, fluorescence polarization | Ephrin type-B receptor 4 (Homo sapiens), P54760 | EphB4 LBD / TNYL-RAW-Alexa532 peptide | inhibition, % at 7 µM | 97,000 compounds, 0.15% hits | AID 720, 2007;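 active means inhibition above the screen-wide mean inhibition plus 3 SD, cut at about 15% in these data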;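 further: 0% = DMSO wells and 100% = excess unlabeled TNYL-RAW peptide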
Redox H2O2 DR: redox cycling hydrogen peroxide generation, dose response, artefact control for Plk1 PBD inhibitor project, biochemical | shares compounds with PLK1 PBD inh | 120 tested, under 10 active | AID 876, 2007 | EC50, µM | redox cycling H2O2 generation, DTT, counter-screen; call rule not given here
FAK inh confirm: FAK kinase inhibitors, retest, confirmation, biochemical; shares compounds with FAK inh; FAK kinase biochemical inhibition assay; inhibition, % at 7 µM; 750 compounds, 28% hits; AID 794, 2007
Active calls of the source: *; nt = not tested or not shown; [ ] = remark or other dose. Shown are actives, neighbours in structure and some others; about 3.2% of the full set was active somewhere. Unless noted, no stated cut-off is given here; in the data, active means inhibition above about 19%; inactive means the rest.

SMILES	PLK1 kinase inh	hDAT+cocaine	HIV Rev-RRE inh	PLK1 PBD inh	FAK inh	EphB4 antag	Redox H2O2 DR	others
COC(/C=C/Nc1ccc(C)cc1)=C(C#N)C#N	-4.8	-0.0331	6.4	1.1	4.8	2.9	nt
O=C(O)c1oc2ccccc2c1-n1cccc1	-4.0	-0.0267	0.7	-7.6	-5.1	-2.5	nt
Cc1ccccc1CN1[C@@H](C(C)C)COCCS1(=O)=O	nt	-0.133	nt	nt	nt	nt	nt
Cc1ccc2c(c1)nnn2C1CCN(CC(=O)Nc2ccc3c(c2)OCCO3)CC1	-9.2	1.56	6.8	-19.6	-3.1	-0.9	nt
O=C(CC1C(=O)NCCN1C(=S)Nc1ccccc1)Nc1ccc2c(c1)OCCO2 (stereo unspecified)	-1.1	0.38	2.8	43.3*	23.0*	3.7	>50	FAK inh confirm=1.1
CCOc1ccc(C(CCc2ccccc2)NC(=O)c2ccccc2OC)cc1OCC (stereo unspecified)	-5.8	-0.934	-1.9	-19.6	0.7	5.9	nt
CCn1ncc(CN2CCN(C(=O)Nc3ccccc3C(=O)OC)CC2)c1C	-7.2	0.706	4.4	39.4*	7.5	2.4	>50
CCOC(=O)C1CN(S(=O)(=O)c2ccc(C)cc2)C1	-15.3	-0.72	6.3	-7.6	1.1	-0.6	nt
O=C1CCC(C(=O)O)(c2ccccc2)C1 (stereo unspecified)	-9.0	0.0937	10.7	45.6*	-5.2	-2.6	>50
Cc1cc(C(F)(F)F)nn1CC(=O)NNC(=S)Nc1cccc(Cl)c1	-0.8	-1.38	-0.1	-2.5	-1.0	3.9	nt
Cc1oc2c(c1C(=O)c1ccccc1)C(=O)C(=O)c1ccccc1-2	-0.3	-2.32	4.4	123.7*	30.1*	5.2	>50	FAK inh confirm=21.7*
CC1Cc2ccccc2N1C(=O)c1ccc2c(c1)nnn2C (stereo unspecified)	-6.5	-0.938	3.8	50.3*	-2.9	4.9	>50
Nc1cccnc1Sc1cc(Cl)c(Cl)cc1Cl	-14.9	-1.02	-0.6	0.1	2.2	3.1	nt
Cn1c(-c2cc3ccc(OC(=O)C(C)(C)C)cc3oc2=O)nc2ccccc21	-13.9	1.58	2.2	37.2*	0.7	6.6	>50
CN1CCCC1CCNC1C2CC3CC(C2)CC1C3 (stereo unspecified)	-8.0	nt	4.8	-4.8	-1.1	-1.5	nt
COc1cccc(OC)c1C(=O)N1CCN(c2ccccn2)CC1	-12.4	1.4	-1.4	38.3*	-0.1	-4.6	>50
CN(CC(=O)NCCN1CCN(c2ccccc2)CC1)S(=O)(=O)c1ccc2c(c1)CCC(=O)N2	-16.9	0.0452	11.6	-7.2	-1.8	3.7	nt
COc1ccc(CC2NCCC3(O)CCCCC23)cc1 (stereo unspecified)	-15.6	0.133	2.9	39.2*	-1.2	-3.0	>50
CC(C)[C@H]1COCCS(=O)(=O)N1Cc1ccccc1	nt	-0.326	nt	nt	nt	nt	nt
CCN1CCN(S(=O)(=O)c2cc(OC)c(Cl)cc2OC)CC1	-17.1	-0.37	8.2	-13.3	-0.8	1.1	nt
Cn1c(=O)c(NCCO)c2c3c(cccc31)C(=O)c1ccccc1-2	-194.2	0.229	141.6*[fluorescence artefact?]	95.8*	5.0	30.9*[fluorescence artefact?]	>50
COc1ccc(NC(=O)Cn2nnc(-c3ccccc3NC(=O)c3ccco3)n2)cc1	-8.6	0.152	0.2	-32.4	3.9	1.5	nt
Cn1nc(-c2ccc(Cl)cc2)nc2c(=O)n(C)c(=O)nc1-2	2.0	-4.45*	26.3	65.0*	69.2*	-0.1	>50	FAK inh confirm=66.9*
Cc1cccc(-n2c(CCn3nc(C)c([N+](=O)[O-])c3C)n[nH]c2=S)c1	-7.3	0.831	4.7	46.3*	0.8	-4.2	>50
CC(C1CC2CCC1C2)n1c(COc2ccccc2F)nnc1SCC(N)=O (stereo unspecified)	-8.4	0.14	5.5	-16.1	9.9	4.5	nt
SMILES	PLK1 kinase inh	hDAT+cocaine	HIV Rev-RRE inh	PLK1 PBD inh	FAK inh	EphB4 antag	Redox H2O2 DR	others
CCCc1nc2sc3c(c2c(=O)n1NC(=O)CCC(=O)O)CCCC3	-5.4	-0.292	3.3	46.0*	-4.2	-6.4	>50
COc1ccc(-n2nnnc2SCC(=O)Nc2nnn(C)n2)cc1	-12.3	-0.273	0.5	15.2	-1.9	1.0	nt
Nc1ccc2c(c1)C(=O)C(=O)c1ccccc1-2	-0.6	-3.21*	4.1	95.4*	57.2*	1.9	>50	FAK inh confirm=57.8*
O=C(C1=C[C@H](c2coc3ccccc3c2=O)C[C@H](OCCCCO)O1)N1CCN(Cc2ccc3c(c2)OCO3)CC1	nt	0.277	nt	nt	nt	nt	nt
Cc1ccccc1NS(=O)(=O)c1cc(C(=O)NCc2ccco2)ccc1C	-2.7	0.173	3.6	38.1*	-2.1	0.8	>50
O=C(NC1CCC(NC(=O)C2CCCO2)CC1)C1CCCO1 (stereo unspecified)	-10.2	0.691	4.8	9.7	-1.5	6.9	nt
COc1ccc(C(C)C)cc1S(=O)(=O)Nc1ccc(Cl)cn1	-13.8	0.264	4.2	46.7*	-2.6	0.1	>50
COc1ccc2c3c(cccc13)NN=C2C	32.9	nt	-19.1	38.0*	84.1*	6.4	>50	FAK inh confirm=14.8
O=C(CC1C(=O)NCCN1C(=O)Nc1ccccc1)Nc1ccc2c(c1)OCO2 (stereo unspecified)	-5.6	1.24	11.1	8.3	-0.2	2.9	nt
CC(C)c1cc(-c2cc(C(=O)NCc3ccccc3)on2)nc(NCC2CC2)n1	nt	1.41	nt	nt	nt	nt	nt
O=C(c1ccco1)N1CCN(c2ncnc3c(-c4ccccc4)nsc23)CC1	-7.0	0.113	-2.5	0.9	-1.9	-2.2	nt
COc1ccc(S(=O)(=O)N(CCc2ccccc2)CC(=O)NC(C)C)cc1	-4.6	-0.0796	6.2	-14.3	-3.0	3.2	nt
c1csc(C(c2nnnn2C2CCCC2)N2CCCC3(CCCCC3)C2)c1 (stereo unspecified)	-14.2	-0.531	14.8	-14.6	0.0	0.2	nt
Cc1cccc(NC(=O)CCN2C(=O)C3C4C=CC(C4)C3C2=O)c1 (stereo unspecified)	-5.2	-0.613	4.9	-3.4	-1.6	5.9	nt
Cc1ccc2cc(C(c3nnnn3C3CCCC3)N3CCN(c4ccccc4)CC3)c(=O)[nH]c2c1 (stereo unspecified)	-4.6	-0.0264	0.9	60.7*	-9.3	-4.5	>50
CC(=O)N(/N=C1\Sc2ccccc2C1=O)c1ccccc1C	-15.1	0.175	9.3	124.8*	21.7*	6.6	>50	FAK inh confirm=16.7
